Laboratory results as given in ChEMBL document CHEMBL1124676, “Hypoxia-selective antitumor agents. 2. Electronic effects of 4-substituents on the mechanisms of cytotoxicity and metabolic stability of nitracrine derivatives” (J Med Chem, 1989).

What was measured:
[1] = Hypersensitivity factor (HF) of IC50 (AA8) / IC50 (EM-9) of compound for repair deffective mutants; assay type: functional
In short: (§1)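 Miniassay: AA8, UV-4, UV-5 or EM-9 cells were seeded at 2 × 10^4 cells/mL in 24-well dishes. After 24 h, five 2-fold serial concentrations were added in duplicate and held 4 h at 37 °C. Cells were washed, grown 30 h more, trypsinized and counted electronically. IC50 is 50% of mean control cell density. HF = IC50(AA8)/IC50(mutant), mean ± SE of 2–4 experiments.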

[2] = Hypersensitivity factor (HF) of IC50 (AA8) / IC50 (UV-4) of compound for repair deffective mutants; assay type: functional; in short: as §1
[3] = Hypersensitivity factor (HF) of IC50 (AA8) / IC50 (UV-5) of compound for repair deffective mutants; assay type: functional; in short: as §1
[4] = Half life of extracellular bioactivity assessed by bioassay of culture supernatant against aerobic UV-4 cells; assay type: ADME, cell-based, Cricetulus griseus, UV4; conditions: chinese hamster, aerobic UV-4 cell cultures (culture supernatant)
In short: (§2)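 Plateau-phase AA8 cells, 10^6 cells/mL, stirred suspension under 5% CO2 in air or N2. Supernatants sampled over time (spun 1300g × 1 min) and dilutions assayed against log-phase UV-4 (seeded 3 × 10^3 cells/mL, 24 h earlier), 4-day continuous exposure, methylene blue staining. Activity remaining = IC50 at time zero / apparent IC50; half-life and zero-time intercept from log-linear regression.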

[5] = Half life of extracellular bioactivity assessed by bioassay of culture supernatant against hypoxic UV-4 cells; assay type: ADME, cell-based, Cricetulus griseus, UV4; conditions: chinese hamster, hypoxic UV-4 cell cultures (culture supernatant); in short: as §2
[6] = Extrapolated fraction of biological activity remaining at time zero of hypoxic AA8 suspension cultures; assay type: ADME; conditions: hamster; in short: as §2
[7] = (§3) Extrapolated fraction of biological activity remaining at time zero of stirred aerobic AA8 suspension cultures; assay type: ADME; conditions: hamster; in short: as §2
CHO-AA8 [8] = test: Inhibitory activity to reduce cell density by 50% of AA8 cells under aerobic conditions; assay type: functional, cell-based; conditions: Cricetulus griseus
In short: (§4)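 Microassay: 200 AA8 or 300 UV-4 viable cells/well plus 5000 irradiated (35 Gy) AA8 feeder cells. Serial 2-fold drug dilutions added after 24 h. Plates held 18 h at 37 °C in chambers flushed with 5% CO2 in air or in N2 (with 1% H2, Pd catalyst). Then washed, grown 72-78 h, stained with methylene blue, A620−A405. IC50 vs 50% of control; three independent experiments.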

UV4 [9] = test: Inhibitory ativity to reduce cell density by 50% of repair deffective mutant UV-4 cells in 96-well cultures under aerobic conditions; assay type: functional, cell-based; conditions: Cricetulus griseus; in short: as §4
UV4 [10] = test: Inhibitory concentration required to reduce cell density in UV-4 cells to 50% of controls (cells were exposed to compound for 4 days continuously); assay type: functional, cell-based; conditions: Cricetulus griseus, UV4, 96 h
In short: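 UV-4 cells seeded at 3 × 10^3 cells/mL about 24 h before drug, exposed continuously for 4 days, then methylene blue staining. IC50 = concentration reducing absorbance to 50% of controls; six determinations.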

[11] = Ratio for […], expressed as hypersensitivity factor under aerobic conditions; assay type: functional; in short: as §4
[12] = Ratio of growth inhibition of compound to reduce cell density by 50% of repair deffective mutant UV-4 cells in 96-well cultures under aerobic and hypoxic conditions (air/N2); assay type: functional; in short: as §4
[13] = Ratio of growth inhibition of compound to reduce cell density by 50% of AA8 cells under aerobic and hypoxic conditions (air/N2); assay type: functional, CHO-AA8; in short: as §4
[14] = Total compound concentration in AA8 suspension cultures at zero time; assay type: ADME; conditions: hamster
[15] = Half life of extracellular bioactivity assessed by bioassay of culture supernatant against aerobic UV-4 cells; No statistically significant trend with time; assay type: ADME, cell-based, Cricetulus griseus; conditions: chinese hamster, uv4; in short: as §2
CHO-AA8 [16] = test: as §3; assay type: functional, Cricetulus griseus; in short: as §2
[17] = Ratio for hypoxic AA8/ hypoxic UV-4, expressed as hypersensitivity factor under hypoxic conditions; assay type: functional; in short: as §4

| Compound | Ratio [1] | Ratio [2] | Ratio [3] | half-life [4] | half-life [5] | A0 [6] | A0 [7] | IC50 (CHO-AA8 [8]) | IC50 (UV4 [9]) | IC50 (UV4 [10]) | Ratio [11] | Ratio [12] | Ratio [13] | CO [14] | T1/2 [15] | A0 (CHO-AA8 [16]) | Ratio [17] |
| --- | --- | --- | --- | --- | --- | --- | --- | --- | --- | --- | --- | --- | --- | --- | --- | --- | --- |
| CN(C)CCCNc1c2ccccc2nc2ccccc12 | 0.78 | 1.03 | 0.87 | – | – | – | – | – | – | – | – | – | – | – | – | – | – |
| O=C(O)CCCc1ccc(N(CCCl)CCCl)cc1 | 0.69 | 43 | 1.4 | – | – | – | – | – | – | – | – | – | – | – | – | – | – |
| CC(=O)OCCN(CCOC(C)=O)c1ccc([N+](=O)[O-])c2c(NCCCN(C)C)c3ccccc3nc12 | – | – | – | 18 h | 8.4 h | 1.03 | 1.11 | 43000 nM | 11600 nM | 3450 nM | 4.8 | 4.8 | 4.5 | – | – | – | – |
| CCOS(C)(=O)=O [METHANESULFONIC ACID ETHYL ESTER] | 6.3 | 1.3 | 1.2 | – | – | – | – | – | – | – | – | – | – | – | – | – | – |
| O=[N+]([O-])c1cc[n+]([O-])c2ccccc12 [4-NITROQUINOLINE-1-OXIDE] | 0.8 | 17 | 16 | – | – | – | – | – | – | – | – | – | – | – | – | – | – |
| COc1cc(NS(C)(=O)=O)ccc1Nc1c2ccccc2nc2ccccc12 | 0.68 | 0.9 | 0.9 | – | – | – | – | – | – | – | – | – | – | – | – | – | – |
| CO[C@@]12[C@H](COC(N)=O)C3=C(C(=O)C(C)=C(N)C3=O)N1C[C@@H]1N[C@@H]12 | 0.78 | 86 | 2.35 | – | – | – | – | – | – | – | – | – | – | – | – | – | – |
| CN(C)CCCNc1c2ccccc2nc2c(N(C)C)ccc([N+](=O)[O-])c12 | – | – | – | 4.8 h | 2.3 h | 0.68 | 0.78 | 18900 nM | 6200 nM | 410 nM | 2.1 | 2.3 | 3.3 | – | – | – | – |
| CN(C)CCCNc1c2ccccc2nc2c(Cl)ccc([N+](=O)[O-])c12 | – | – | – | 4.3 h | 0.68 h | 0.56 | 0.79 | 33 nM | 3.3 nM | 0.62 nM | 13 | 4.9 | 3.7 | 0.04 mM | – | – | – |
| CN(C)CCCNc1c2ccccc2nc2c(N(CCO)CCO)ccc([N+](=O)[O-])c12 | – | – | – | – | – | – | – | 62000 nM | 19400 nM | – | – | – | – | – | – | – | – |
| CN(C)CCCNc1c2ccccc2nc2c(F)ccc([N+](=O)[O-])c12 | – | – | – | 0.91 h | 0.77 h | 0.84 | 0.64 | 250 nM | 12 nM | 2 nM | 21 | 1.4 | 1.3 | 0.1 mM | – | – | – |
| Cc1ccc([N+](=O)[O-])c2c(NCCCN(C)C)c3ccccc3nc12 | – | – | – | – | 0.99 h | 1.12 | 0.65 | 76 nM | 8 nM | 1.65 nM | 9 | 4.6 | 5 | 0.2 mM | Not Active | – | – |
| COc1ccc([N+](=O)[O-])c2c(NCCCN(C)C)c3ccccc3nc12 | – | – | – | 14 h | 5.2 h | 0.78 | 0.76 | 616 nM | 63 nM | 14.5 nM | 7.8 | 4.2 | 5.3 | 3 mM | – | – | – |
| COC(=O)c1ccc([N+](=O)[O-])c2c(NCCCN(C)C)c3ccccc3nc12 | – | – | – | – | 3.9 h | 0.45 | – | 2900 nM | 1950 nM | 590 nM | 1.5 | 1.2 | 1.2 | 0.01 mM | Not Active | 0.47 | 1.5 |
| CN(C)CCCNc1c2ccccc2nc2cccc([N+](=O)[O-])c12 [NITRACRINE] | 1.8 | 12.8 | 8 | 7.3 h | 0.84 h | 0.98 | 0.86 | 26.3 nM | 2 nM | 0.66 nM | 14.9 | 3.8 | – | 0.04 mM | – | – | – |
